This note sets out measurements from ChEMBL document CHEMBL1124809, “Synthesis and biological evaluation of analogues of Pro-Leu-Gly-NH2 modified at the leucyl residue” (J Med Chem, 1990).

Calls of active or inactive are those of the source. The calls are words filed in the database; no cut-off is given here. Where a SMILES comes first, the peptide text is derived from it. [ ]: non-standard residue; d: D form. Phe(4-NO2) = N[C@@H](Cc1ccc([N+](=O)[O-])cc1)C(=O)O; Phg = N[C@H](C(=O)O)c1ccccc1; Nle = CCCC[C@H](N)C(=O)O; Nva = CCC[C@H](N)C(=O)O; Abu = CC[C@H](N)C(=O)O

The target in assay [1] is D(2) dopamine receptor (Bos taurus) (UniProt P20288). The assay can be described thus: Ability to enhance the binding of [3H]ADTN to dopamine receptor D2 isolated from bovine striatal membranes; inactive. A digest of the protocol:
(§1)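 Membranes from freshly dissected bovine caudate, homogenized in 50 mM Tris-HCl/1 mM EDTA pH 7.4, centrifuged twice at 27000g. Resuspended in Tris-HCl with ascorbate, MnCl2, DTT, PMSF, soybean trypsin inhibitor and bacitracin. 0.2–0.3 mg protein incubated with 8 nM [3H]ADTN ± peptide (10⁻¹²–10⁻⁴ M) for 10 min at 37 °C in triplicate. GF/B filtration, scintillation counting, % increase in specific binding over control.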

Assay [2] has the same target. The assay can be described thus: Ability to enhance the binding of [3H]-ADTN to Dopamine receptor D2 isolated from bovine caudate membranes at 1 uM concentration. A digest of the protocol:
as §1

The target is the same in assay [3]. The assay can be described thus: Ability to stimulate the binding of [3H]ADTN to Dopamine receptor D2 isolated from bovine striatal membranes at 1 uM concentration. A digest of the protocol: as §1
Assay [4] has the same target. The assay can be described thus: Ability to enhance the binding of [3H]ADTN to Dopamine receptor D2 isolated from bovine striatal membranes; maximum effect at 0.1 uM. A digest of the protocol:
as §1

Sequence of D(2) dopamine receptor (Bos taurus) (P20288 whole entry): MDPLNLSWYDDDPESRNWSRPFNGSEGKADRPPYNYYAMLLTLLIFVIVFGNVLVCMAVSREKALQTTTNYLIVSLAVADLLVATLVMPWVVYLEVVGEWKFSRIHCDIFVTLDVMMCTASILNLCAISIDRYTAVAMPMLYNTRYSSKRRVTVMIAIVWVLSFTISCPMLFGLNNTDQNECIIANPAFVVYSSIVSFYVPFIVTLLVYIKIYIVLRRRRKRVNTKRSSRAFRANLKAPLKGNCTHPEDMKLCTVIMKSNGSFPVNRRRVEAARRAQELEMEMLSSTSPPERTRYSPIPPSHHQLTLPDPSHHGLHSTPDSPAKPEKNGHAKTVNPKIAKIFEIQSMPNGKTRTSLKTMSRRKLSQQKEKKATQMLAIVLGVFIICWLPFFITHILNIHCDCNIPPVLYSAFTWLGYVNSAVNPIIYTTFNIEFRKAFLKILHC

Regarding `NC(=O)CNC(=O)[C@H](CCc1ccccc1)NC(=O)[C@@H]1CCCN1`, the outcome in assay [1] was inactive.
For the compound `NC(=O)CNC(=O)[C@H](CCc1ccccc1)NC(=O)[C@H]1CCCN1`, the result in assay [1] was inactive.
Same read-out and setting: to `CC[C@H](C)[C@H](NC(=O)[C@@H]1CCCN1)C(=O)NCC(N)=O` (H-Pro-Ile-Gly-NH2) belongs “inactive”.
Regarding `CC(C)C[C@H](NC(=O)[C@@H]1CCCN1)C(=O)NCC(N)=O` (H-Pro-Leu-Gly-NH2), the Stimulation in assay [2] is 27%.
Compound `NC(=O)CNC(=O)[C@H](Cc1ccccc1)NC(=O)[C@@H]1CCCN1` (H-Pro-Phe-Gly-NH2) gave a Stimulation in assay [3] of 31%.
For the compound `COc1ccc(C[C@H](NC(=O)[C@@H]2CCCN2)C(=O)NCC(N)=O)cc1` (H-Pro-Tyr(Me)-Gly-NH2), the outcome in assay [1] was inactive.
Consider `CC[C@H](NC(=O)[C@@H]1CCCN1)C(=O)NCC(N)=O` (H-Pro-[Abu]-Gly-NH2), for which, in assay [1], the outcome was inactive.
Take `CCCC[C@H](NC(=O)[C@@H]1CCCN1)C(=O)NCC(N)=O` (H-Pro-[Nle]-Gly-NH2): the result in assay [4] was Active.
In the case of `CCC[C@H](NC(=O)[C@@H]1CCCN1)C(=O)NCC(N)=O` (H-Pro-[Nva]-Gly-NH2), the result in assay [1] was inactive.
As for `NC(=O)CNC(=O)[C@H](Cc1ccc([N+](=O)[O-])cc1)NC(=O)[C@@H]1CCCN1` (H-Pro-[Phe(4-NO2)]-Gly-NH2), in assay [1], the result was inactive.
In the case of `NC(=O)CNC(=O)[C@@H](NC(=O)[C@@H]1CCCN1)c1ccccc1` (H-Pro-[Phg]-Gly-NH2), in assay [1], the outcome was inactive.
